How the values were obtained:
[1] = molecular target: T1, Muscarinic acetylcholine receptor M2 (Homo sapiens) (UniProt P08172); assay: Displacement of [3H]N-methyl-scopolamine from human muscarinic M2 receptor expressed in CHO K1 cells at 10 uM; assay type: cell-based
T1 sequence (whole entry): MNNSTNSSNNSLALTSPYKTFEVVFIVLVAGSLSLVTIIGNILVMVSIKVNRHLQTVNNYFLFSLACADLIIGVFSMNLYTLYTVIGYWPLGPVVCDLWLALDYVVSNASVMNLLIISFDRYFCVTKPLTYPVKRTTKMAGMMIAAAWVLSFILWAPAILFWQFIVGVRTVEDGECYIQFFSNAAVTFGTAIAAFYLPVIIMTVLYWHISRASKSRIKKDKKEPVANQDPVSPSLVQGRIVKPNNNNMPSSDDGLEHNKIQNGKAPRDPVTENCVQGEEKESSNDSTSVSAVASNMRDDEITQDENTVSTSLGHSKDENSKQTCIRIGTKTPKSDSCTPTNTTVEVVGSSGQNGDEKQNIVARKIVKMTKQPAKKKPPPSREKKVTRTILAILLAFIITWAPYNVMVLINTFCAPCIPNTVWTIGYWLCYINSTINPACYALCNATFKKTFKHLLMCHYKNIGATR

[2] = molecular target: T2, Muscarinic acetylcholine receptor M2 (Homo sapiens, UniProt P08172); assay: Displacement of [3H]N-methyl-scopolamine from human muscarinic M2 receptor expressed in CHO K1 cells; assay type: cell-based
T2 sequence (P08172 whole entry): T1 sequence (whole entry)
In short: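 Membranes from CHO-K1 cells expressing human M2 receptor, homogenized and stored at -80 °C, resuspended in 50 mM Tris-HCl pH 7.4, 2.5 mM MgCl2, 1 mM EDTA. [3H]-N-methyl scopolamine 0.1-0.3 nM; nonspecific binding with cold N-methyl scopolamine. 10-point curves in duplicate, 60 min at room temperature, filtration through GF/B, scintillation counting.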

[3] = Permeability across human Caco-2 cell membrane; assay type: ADME, cell-based
In short: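 Caco-2 monolayers grown 21 days on polycarbonate inserts. Integrity checked by TEER (1000 Ω) and sodium fluorescein leakage. Compound at 50 µM in 1% DMSO applied apically, 2 h at 37 °C. Apical and basolateral samples measured by LC-MS/MS. Papp = CbVb/(C0·A·t).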

[4] = Intrinsic clearance in rat liver microsomes; assay type: ADME, Microsome
In short: (§1)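 Human or rat liver microsomes at 0.5 mg/mL final, preincubated with 0.5 µM test compound in phosphate buffer pH 7.4 for 10 min at 37 °C. Clearance reported as mL/min/g liver.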

[5] = Intrinsic clearance in human liver microsomes; assay type: ADME, Microsome; in short: as §1
Cytochrome P450 2C9 = Cytochrome P450 2C9 (Homo sapiens, UniProt P11712); assay: Inhibition of human CYP2C9 expressed in insect cells; assay type: ADME
Chain of Cytochrome P450 2C9 (P11712 whole entry, canonical isoform): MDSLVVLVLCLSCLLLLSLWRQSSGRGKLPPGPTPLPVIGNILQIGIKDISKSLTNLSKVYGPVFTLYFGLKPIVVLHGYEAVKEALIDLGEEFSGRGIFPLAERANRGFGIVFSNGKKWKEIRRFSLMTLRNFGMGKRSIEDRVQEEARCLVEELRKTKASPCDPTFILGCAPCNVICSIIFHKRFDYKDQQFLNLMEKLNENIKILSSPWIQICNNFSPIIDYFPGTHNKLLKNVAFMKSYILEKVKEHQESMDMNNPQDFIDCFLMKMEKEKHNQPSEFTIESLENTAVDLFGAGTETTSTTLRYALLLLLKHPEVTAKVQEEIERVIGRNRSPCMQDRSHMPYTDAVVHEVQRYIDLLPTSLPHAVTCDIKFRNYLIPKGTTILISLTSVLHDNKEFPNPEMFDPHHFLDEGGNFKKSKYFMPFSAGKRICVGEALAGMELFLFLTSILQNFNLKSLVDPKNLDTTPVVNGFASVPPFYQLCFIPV
In short: (§2)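 Insect-cell microsomes expressing human CYP1A2, 2C9, 2C19, 2D6 or 3A4, each with an isoform-specific fluorogenic substrate in 0.35 M potassium phosphate pH 7.4. […] Inhibitor serially diluted; plates prewarmed 10 min at 37 °C. Reaction stopped with acetonitrile/Tris, read by fluorescence. IC50 from nonlinear regression. Positive controls: furafylline, sulfaphenazole, tranylcypromine, quinidine, ketoconazole.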

Cytochrome P450 2C19 = Cytochrome P450 2C19 (Homo sapiens, UniProt P33261); assay: Inhibition of human CYP2C19 expressed in insect cells; assay type: ADME; in short: as §2
Chain of Cytochrome P450 2C19 (P33261 whole entry): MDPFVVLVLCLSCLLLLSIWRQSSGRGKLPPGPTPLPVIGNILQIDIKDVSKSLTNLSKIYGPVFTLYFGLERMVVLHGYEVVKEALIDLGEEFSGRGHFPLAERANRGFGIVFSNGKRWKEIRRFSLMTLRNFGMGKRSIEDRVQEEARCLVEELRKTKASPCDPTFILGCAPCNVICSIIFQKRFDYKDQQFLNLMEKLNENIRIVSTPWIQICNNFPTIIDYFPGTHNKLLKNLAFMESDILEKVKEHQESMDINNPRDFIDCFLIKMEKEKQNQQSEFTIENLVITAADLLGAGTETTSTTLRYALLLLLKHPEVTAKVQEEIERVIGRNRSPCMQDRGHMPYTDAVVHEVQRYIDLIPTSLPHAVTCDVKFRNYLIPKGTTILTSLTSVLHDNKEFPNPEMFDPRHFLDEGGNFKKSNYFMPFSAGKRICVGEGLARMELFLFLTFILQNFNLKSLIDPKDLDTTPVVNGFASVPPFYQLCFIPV

Cytochrome P450 2D6 = Cytochrome P450 2D6 (Homo sapiens, UniProt P10635); assay: Inhibition of human CYP2D6 expressed in insect cells; assay type: ADME; in short: as §2
Chain of Cytochrome P450 2D6 (P10635 whole entry): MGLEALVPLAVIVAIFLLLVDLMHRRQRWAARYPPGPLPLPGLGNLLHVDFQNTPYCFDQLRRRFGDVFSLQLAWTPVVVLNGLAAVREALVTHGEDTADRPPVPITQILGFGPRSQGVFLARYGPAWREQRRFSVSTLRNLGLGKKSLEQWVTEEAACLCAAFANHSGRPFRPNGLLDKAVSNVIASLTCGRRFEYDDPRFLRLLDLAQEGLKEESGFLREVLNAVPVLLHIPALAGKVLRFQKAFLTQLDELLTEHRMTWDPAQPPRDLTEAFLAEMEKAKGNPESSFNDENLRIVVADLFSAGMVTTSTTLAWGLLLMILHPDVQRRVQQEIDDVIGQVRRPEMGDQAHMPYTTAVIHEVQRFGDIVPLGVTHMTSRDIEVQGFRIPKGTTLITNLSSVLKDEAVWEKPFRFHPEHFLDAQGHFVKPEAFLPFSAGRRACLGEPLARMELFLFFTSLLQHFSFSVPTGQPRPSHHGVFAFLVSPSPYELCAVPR

Cytochrome P450 3A4 = Cytochrome P450 3A4 (Homo sapiens, UniProt P08684); assay: Inhibition of human CYP3A4 expressed in insect cells; assay type: ADME; in short: as §2
Chain of Cytochrome P450 3A4 (P08684 whole entry): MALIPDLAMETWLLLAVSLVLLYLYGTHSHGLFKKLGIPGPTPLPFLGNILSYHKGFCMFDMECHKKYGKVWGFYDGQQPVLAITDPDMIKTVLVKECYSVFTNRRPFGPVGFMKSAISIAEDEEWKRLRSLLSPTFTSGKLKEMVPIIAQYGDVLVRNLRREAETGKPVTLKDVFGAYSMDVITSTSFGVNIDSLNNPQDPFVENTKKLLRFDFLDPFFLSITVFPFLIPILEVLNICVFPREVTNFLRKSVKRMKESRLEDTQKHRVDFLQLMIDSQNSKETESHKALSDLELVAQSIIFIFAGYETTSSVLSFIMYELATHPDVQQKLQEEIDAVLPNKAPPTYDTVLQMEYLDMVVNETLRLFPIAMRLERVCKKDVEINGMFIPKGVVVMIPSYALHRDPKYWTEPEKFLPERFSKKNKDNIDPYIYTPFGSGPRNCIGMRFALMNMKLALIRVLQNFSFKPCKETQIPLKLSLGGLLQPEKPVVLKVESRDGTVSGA

Cytochrome P450 1A2 = molecular target: T3, Cytochrome P450 1A2 (Homo sapiens, UniProt P05177); assay: Inhibition of human CYP1A2 expressed in insect cells; assay type: ADME; in short: as §2
T3 sequence (P05177 whole entry): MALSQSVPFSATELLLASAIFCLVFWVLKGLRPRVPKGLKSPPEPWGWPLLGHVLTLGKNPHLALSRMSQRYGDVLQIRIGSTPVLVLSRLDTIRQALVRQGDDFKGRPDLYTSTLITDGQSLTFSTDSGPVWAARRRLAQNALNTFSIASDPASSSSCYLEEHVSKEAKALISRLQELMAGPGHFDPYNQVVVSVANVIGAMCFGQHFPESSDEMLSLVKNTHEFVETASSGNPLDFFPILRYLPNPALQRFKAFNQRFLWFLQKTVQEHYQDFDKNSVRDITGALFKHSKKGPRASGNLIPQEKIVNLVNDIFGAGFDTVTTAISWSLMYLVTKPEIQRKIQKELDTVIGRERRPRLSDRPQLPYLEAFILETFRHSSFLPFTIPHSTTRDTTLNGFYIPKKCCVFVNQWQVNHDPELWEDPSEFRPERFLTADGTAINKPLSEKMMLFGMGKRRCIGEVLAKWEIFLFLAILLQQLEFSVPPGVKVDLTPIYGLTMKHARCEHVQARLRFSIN

Compound	inhibition [1] [%]	Ki [2]	also measured
O=C1NC(c2ccccc2)(c2ccccc2)CN1C1CCCN(Cc2ccccc2)C1 (stereo not drawn)	< 50	–	–
COc1ccc(C2(c3ccc(OC)cc3)CN(C3CCN(Cc4ccccc4)CC3)C(=O)N2)cc1	< 50	–	–
O=C1NC(c2ccccc2)(c2ccccc2)CN1C1CCN(Cc2cccc(O)c2)CC1	–	0.0479 µM (antagonist)	–
O=C1NC(Cc2ccccc2)(Cc2ccccc2)CN1C1CCN(Cc2ccccc2)CC1	–	2.95 µM (antagonist)	–
O=C1NC(c2ccccc2)(c2ccccc2)CN1C1CCN(Cc2ccccc2)CC1	–	–	Papp [3]: > 5 ×10⁻⁶ cm/s; CLint scaled [4]: 4.7 mL/min/g; CLint scaled [5]: 1.1 mL/min/g
O=C1OC(c2ccccc2)(c2ccccc2)CN1C1CCN(Cc2ccccc2)CC1	–	0.908 µM (antagonist)	–
CN1C(=O)N(C2CCN(Cc3ccccc3)CC2)CC1(c1ccccc1)c1ccccc1	–	0.52 µM (antagonist)	–
O=C1NC(c2cccs2)(c2cccs2)CN1C1CCN(Cc2cccc(F)c2)CC1	–	–	Papp [3]: ≤ 1 ×10⁻⁶ cm/s; CLint scaled [4]: 13.8 mL/min/g; CLint scaled [5]: 0.95 mL/min/g
O=C1NC(c2ccccc2)(c2ccccc2)CN1C1CCCN(Cc2ccccc2)CC1 (stereo not drawn)	–	0.002 µM (antagonist)	–
O=C1NC(c2ccccc2)(c2ccccc2)CN1C1CCN(CC2CCCCC2)CC1	< 50	–	–
O=C1NC(c2ccc(F)cc2)(c2ccc(F)cc2)CN1C1CCN(Cc2cccc(Cl)c2)CC1	–	–	IC50 (Cytochrome P450 2C9): 4.2 µM; IC50 (Cytochrome P450 2C19): 17.7 µM; IC50 (Cytochrome P450 2D6): 5.3 µM; IC50 (Cytochrome P450 3A4): > 100 µM; Papp [3]: < 1 ×10⁻⁶ cm/s; CLint scaled [4]: 1.8 mL/min/g; CLint scaled [5]: 0.87 mL/min/g; IC50 (Cytochrome P450 1A2): > 100 µM

Continued, in another order:

inhibition [1] [%]	Ki [2]	Compound	also measured
< 50	–	COc1ccccc1CN1CCC(N2CC(c3ccccc3)(c3ccccc3)NC2=O)CC1	–
< 50	–	O=C1NC(c2ccccc2)(c2ccccc2)CN1C1CCN(Cc2cccc(C(F)(F)F)c2)CC1	–
< 50	–	O=C1NC(c2ccccc2)(c2ccccc2)CN1C1CCN(c2ccccc2)CC1	–
–	0.302 µM (antagonist)	O=C1NC(c2ccccc2)(c2ccccc2)CN1C1CCN(Cc2cccc(F)c2)CC1	–
–	2.27 µM (antagonist)	O=C1NC(c2ccccc2)(c2ccccc2)CN1[C@H]1CCN(Cc2ccccc2)C1	–
< 50	–	O=C1NC(c2ccccc2)(c2ccccc2)CN1C1CCN(Cc2ccccc2Cl)CC1	–
–	0.182 µM (antagonist)	Nc1cccc(CN2CCC(N3CC(c4ccccc4)(c4ccccc4)NC3=O)CC2)c1	–
–	0.302 µM (antagonist)	O=C1NC(c2ccccc2)(c2ccccc2)CN1C1CCN(Cc2cccnc2)CC1	–
–	0.927 µM (antagonist)	O=C1NC(c2ccccc2)(c2ccccc2)CN1C1CCN(Cc2cccs2)CC1	–
–	0.695 µM (antagonist)	COc1cccc(CN2CCC(N3CC(c4ccccc4)(c4ccccc4)NC3=O)CC2)c1	–
–	0.0822 µM (antagonist)	O=C1NC(c2ccccc2)(c2ccccc2)CN1[C@@H]1CCN(Cc2ccccc2)C1	–

Source: ChEMBL document CHEMBL1142992, “Discovery of diaryl imidazolidin-2-one derivatives, a novel class of muscarinic M3 selective antagonists (Part 1)” (J Med Chem, 2007)
